# Measurements as given in the M2OR odorant receptor database.
# Tests used:
# Settings in all cases: stereoisomer not certain
# UniProt Q8VGV7 = biological target: T1, UniProt Q8VGV7
# T1 sequence (whole entry): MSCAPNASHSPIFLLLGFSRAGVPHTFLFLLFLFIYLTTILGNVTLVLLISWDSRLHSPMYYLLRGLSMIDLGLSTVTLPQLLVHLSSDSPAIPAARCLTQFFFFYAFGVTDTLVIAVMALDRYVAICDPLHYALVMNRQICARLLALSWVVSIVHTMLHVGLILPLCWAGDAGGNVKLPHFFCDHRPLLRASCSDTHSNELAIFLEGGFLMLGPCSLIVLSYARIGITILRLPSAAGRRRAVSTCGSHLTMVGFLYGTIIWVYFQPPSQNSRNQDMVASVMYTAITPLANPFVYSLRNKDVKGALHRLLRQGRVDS
# Summary of the method: (§1)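 Transient luciferase assays in mammalian cell lines were common, though methods varied by source. The values come from published papers and their supplementary material, with extra details from the original authors when needed. Responsive refers to a measured signal the original authors judged statistically different from baseline, and non-responsive (inactive) to the remainder.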
# UniProt Q8VGX3 = biological target: T2, UniProt Q8VGX3
# T2 sequence (whole entry): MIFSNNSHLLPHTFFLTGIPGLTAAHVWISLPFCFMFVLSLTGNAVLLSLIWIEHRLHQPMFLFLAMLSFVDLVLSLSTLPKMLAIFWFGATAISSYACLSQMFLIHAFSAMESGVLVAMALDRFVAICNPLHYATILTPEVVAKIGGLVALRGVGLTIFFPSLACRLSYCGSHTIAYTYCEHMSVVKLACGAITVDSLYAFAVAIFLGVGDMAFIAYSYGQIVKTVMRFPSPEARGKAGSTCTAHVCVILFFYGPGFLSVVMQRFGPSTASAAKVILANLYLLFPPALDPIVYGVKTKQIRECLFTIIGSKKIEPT
# Summary of the method: as §1
# UniProt Q8VGX5 = biological target: T3, UniProt Q8VGX5
# T3 sequence (whole entry): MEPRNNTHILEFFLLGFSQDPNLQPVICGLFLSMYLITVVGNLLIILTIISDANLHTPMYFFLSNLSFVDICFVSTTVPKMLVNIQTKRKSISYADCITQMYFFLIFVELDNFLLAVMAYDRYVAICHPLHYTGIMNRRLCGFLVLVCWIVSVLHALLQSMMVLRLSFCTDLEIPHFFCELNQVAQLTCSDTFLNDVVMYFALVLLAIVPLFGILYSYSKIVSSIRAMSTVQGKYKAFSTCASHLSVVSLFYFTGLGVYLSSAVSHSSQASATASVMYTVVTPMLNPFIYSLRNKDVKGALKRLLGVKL
# Summary of the method: as §1
# UniProt Q8VGX8 = biological target: T4, UniProt Q8VGX8
# T4 sequence (whole entry): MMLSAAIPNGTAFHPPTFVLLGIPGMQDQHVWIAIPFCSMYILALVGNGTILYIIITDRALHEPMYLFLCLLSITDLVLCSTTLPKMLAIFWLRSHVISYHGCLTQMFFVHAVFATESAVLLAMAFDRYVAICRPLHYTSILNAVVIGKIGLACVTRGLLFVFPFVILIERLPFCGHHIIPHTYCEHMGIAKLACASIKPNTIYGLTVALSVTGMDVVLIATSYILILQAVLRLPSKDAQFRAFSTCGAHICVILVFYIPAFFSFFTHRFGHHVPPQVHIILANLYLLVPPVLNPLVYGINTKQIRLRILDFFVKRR
# Summary of the method: as §1
# UniProt Q8VGY6 = biological target: T5, UniProt Q8VGY6
# T5 sequence (whole entry): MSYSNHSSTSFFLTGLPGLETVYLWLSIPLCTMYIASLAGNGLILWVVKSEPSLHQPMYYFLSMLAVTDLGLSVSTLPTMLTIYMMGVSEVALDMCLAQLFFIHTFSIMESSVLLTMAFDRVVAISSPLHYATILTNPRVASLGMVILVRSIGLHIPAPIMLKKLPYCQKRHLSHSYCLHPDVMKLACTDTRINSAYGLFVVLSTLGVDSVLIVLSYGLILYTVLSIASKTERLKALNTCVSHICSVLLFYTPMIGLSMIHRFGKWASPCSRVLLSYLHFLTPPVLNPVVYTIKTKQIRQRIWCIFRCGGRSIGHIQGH
# Summary of the method: as §1
# UniProt Q8VGZ2 = biological target: T6, UniProt Q8VGZ2
# T6 sequence (whole entry): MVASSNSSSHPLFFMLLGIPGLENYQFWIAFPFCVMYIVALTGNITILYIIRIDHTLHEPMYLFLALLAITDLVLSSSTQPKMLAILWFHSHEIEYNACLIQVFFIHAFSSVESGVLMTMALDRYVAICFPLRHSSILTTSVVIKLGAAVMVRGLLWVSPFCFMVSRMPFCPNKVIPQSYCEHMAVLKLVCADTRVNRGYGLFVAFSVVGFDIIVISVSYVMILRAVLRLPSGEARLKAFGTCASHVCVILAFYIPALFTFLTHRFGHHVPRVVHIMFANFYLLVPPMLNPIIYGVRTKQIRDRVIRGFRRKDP
# Summary of the method: as §1
# UniProt Q8VGZ7 = biological target: T7, UniProt Q8VGZ7
# T7 sequence (whole entry): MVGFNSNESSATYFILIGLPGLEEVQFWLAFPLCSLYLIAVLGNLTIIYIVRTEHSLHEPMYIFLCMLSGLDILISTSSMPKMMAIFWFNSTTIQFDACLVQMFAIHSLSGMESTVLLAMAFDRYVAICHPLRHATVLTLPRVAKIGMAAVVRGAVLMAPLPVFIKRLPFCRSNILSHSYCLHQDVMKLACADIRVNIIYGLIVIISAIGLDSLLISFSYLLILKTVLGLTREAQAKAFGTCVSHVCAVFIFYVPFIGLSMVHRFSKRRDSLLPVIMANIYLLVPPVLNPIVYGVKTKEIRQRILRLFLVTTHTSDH
# Summary of the method: as §1
# UniProt Q8VH10 = biological target: T8, UniProt Q8VH10
# T8 sequence (whole entry): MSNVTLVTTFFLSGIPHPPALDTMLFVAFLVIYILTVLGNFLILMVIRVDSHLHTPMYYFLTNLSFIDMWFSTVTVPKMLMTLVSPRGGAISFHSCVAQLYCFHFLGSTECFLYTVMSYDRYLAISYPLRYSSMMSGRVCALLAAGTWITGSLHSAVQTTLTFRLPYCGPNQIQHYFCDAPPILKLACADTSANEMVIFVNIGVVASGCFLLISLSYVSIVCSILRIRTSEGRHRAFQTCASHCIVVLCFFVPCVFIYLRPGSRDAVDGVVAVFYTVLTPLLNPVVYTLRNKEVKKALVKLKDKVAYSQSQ
# Summary of the method: as §1
# UniProt Q8VH16 = biological target: T9, UniProt Q8VH16
# T9 sequence (whole entry): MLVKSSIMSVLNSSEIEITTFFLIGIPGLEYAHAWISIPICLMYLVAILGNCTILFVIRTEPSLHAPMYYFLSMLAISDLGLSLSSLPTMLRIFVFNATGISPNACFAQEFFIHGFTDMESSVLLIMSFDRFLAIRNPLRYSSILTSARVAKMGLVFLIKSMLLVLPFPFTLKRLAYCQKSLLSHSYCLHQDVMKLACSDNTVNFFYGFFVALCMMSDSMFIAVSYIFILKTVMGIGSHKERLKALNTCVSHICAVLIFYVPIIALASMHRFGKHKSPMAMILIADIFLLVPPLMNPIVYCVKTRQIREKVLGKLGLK
# Summary of the method: as §1
# UniProt Q8VH20 = biological target: T10, UniProt Q8VH20
# T10 sequence (whole entry): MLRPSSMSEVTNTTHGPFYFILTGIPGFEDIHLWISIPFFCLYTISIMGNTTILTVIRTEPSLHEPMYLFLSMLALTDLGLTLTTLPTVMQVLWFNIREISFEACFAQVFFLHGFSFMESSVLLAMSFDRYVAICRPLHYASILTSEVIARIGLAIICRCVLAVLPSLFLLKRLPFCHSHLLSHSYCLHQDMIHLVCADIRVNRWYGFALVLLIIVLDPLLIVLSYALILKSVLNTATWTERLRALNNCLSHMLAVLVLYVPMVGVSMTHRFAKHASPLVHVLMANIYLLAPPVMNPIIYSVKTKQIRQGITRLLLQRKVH
# Summary of the method: as §1
# 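Further: active if original authors judged signal statistically different from baseline.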
compound,measurement,setting,value
C=CCOC(=O)Cc1ccccc1,odorant receptor agonist call,UniProt Q8VGV7,inactive
same,odorant receptor agonist call,UniProt Q8VGX3,inactive
same,odorant receptor agonist call,UniProt Q8VGX5,active
same,odorant receptor agonist call,UniProt Q8VGX8,inactive
same,odorant receptor agonist call,UniProt Q8VGY6,inactive
same,odorant receptor agonist call,UniProt Q8VGZ2,inactive
same,odorant receptor agonist call,UniProt Q8VGZ7,inactive
same,odorant receptor agonist call,UniProt Q8VH10,active
same,odorant receptor agonist call,UniProt Q8VH16,inactive
same,odorant receptor agonist call,UniProt Q8VH20,inactive
